The record followed here is ChEMBL document CHEMBL4316644, “Eudesmane Glycosides from Ambrosia artemisiifolia (Common Ragweed) as Potential Neuroprotective Agents” (J Nat Prod, 2019).

Activity calls are given as the source filed them. No cut-off for these calls is given here.

The test system of data set [1] is HT-22. As to the kind of experiment: Neuroprotective against amyloid beta (42 residues)-induced cell death in mouse HT22 cells transfected with pEGFP-C1/Abeta42 assessed as increase in cell viability at 40 uM measured after 24 hrs by MTT assay. Format: functional, cell-based. The procedure, abridged: (§1)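 HT22 cells seeded at 4000 cells/well for 2–3 h at 37 °C, 5% CO2, then transfected with 0.2 μg pEGFP-C1/Aβ42 plasmid by Lipofectamine 2000. After 10 h, compounds were added in medium, mostly at 40 μM, some at 5 μM or at 10, 20 and 40 μM. Incubation continued 24 h, then MTT (2 mg/mL) viability read-out. Mean ± SD, n = 3, versus untreated Aβ42-transfected cells.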

The subject of data set [2] is HT-22. The data set can be described thus: Neuroprotective against amyloid beta (42 residues)-induced cell death in mouse HT22 cells transfected with pEGFP-C1/Abeta42 assessed as increase in fluorescence intensity at 40 uM measured after 24 hrs by fluorescence microscopic analysis. It is filed as functional, cell-based. The procedure, abridged: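 HT22 cells grown on glass coverslips, transfected with Aβ42 plasmid for 10 h. Medium then replaced with fresh medium containing 2% FBS, with or without compounds at 40 μM, for 24 h. Cells washed once with PBS. Fluorescence and bright-field images were captured by fluorescence microscopy to view GFP condensation.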

Data set [3] relates to HT-22. As to the kind of experiment: Neuroprotective against amyloid beta (42 residues)-induced cell death in mouse HT22 cells transfected with pEGFP-C1/Abeta42 assessed as decrease in fluorescence intensity at 40 uM measured after 24 hrs by flow cytometry.
Data set [4] relates to HT-22. As to the kind of experiment: Neuroprotective against amyloid beta (42 residues)-induced cell death in mouse HT22 cells transfected with pEGFP-C1/Abeta42 assessed as increase in cell viability measured after 24 hrs by MTT assay. Format: functional, cell-based. The procedure, abridged:
as §1

Data set [5] relates to HT-22. The data set can be described thus: Cytotoxicity against mouse HT22 cells assessed as reduction in cell viability at 40 uM measured after 24 hrs by MTT assay. Format: cell-based. The following applies: ht-22, 24 h. The method in brief: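 Untransfected HT22 mouse hippocampal cells grown in DMEM with 10% FBS and penicillin/streptomycin, seeded at 4000 cells/well, then incubated 24 h. Compounds in DMSO, diluted in serum-free medium (final DMSO 0.1 to 0.2% v/v), applied for 24 h. MTT (2 mg/mL) added for 4 h in the dark, formazan dissolved in DMSO, absorbance read at 550 nm.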

For data set [6], the system named is HT-22. The data set can be described thus: Neuroprotective against amyloid beta (42 residues)-induced cell death in mouse HT22 cells transfected with pEGFP-C1/Abeta42 assessed as increase in cell viability up to 80 uM measured after 24 hrs by MTT assay. Format: functional, cell-based.

As to `CC1=CC[C@H](O)[C@@]2(C)[C@@H](O)C[C@@H](C(C)C)[C@@H](O[C@@H]3O[C@H](CO)[C@@H](O)[C@H](O)[C@H]3O)[C@H]12`, the result in data set [1], in data set [2] and in data set [3] was Active. Also, the Activity result in data set [4] is “Dose-dependent effect”.
Regarding `CC(=O)O[C@@H]1C[C@H]2[C@H](C)[C@H]3OC(=O)[C@@H](C)[C@H]3CC[C@]2(C)[C@H]1OC(C)=O`, in data set [1], the outcome was Active.
Take `CC1=CC[C@H](O[C@@H]2OC[C@@H](O)[C@H](O)[C@H]2O)[C@@]2(C)[C@@H](O)C[C@@H](C(C)C)[C@@H](O[C@@H]3O[C@H](CO)[C@@H](O)[C@H](O)[C@H]3O)[C@H]12`: the outcome in data set [1], in data set [2] and in data set [3] was Active. Also, in data set [4], the Activity result is “Dose-dependent effect”.
For the compound `CC(=O)OC[C@H]1O[C@@H](O[C@@H]2[C@H](C(C)C)C[C@H](OC(=O)C[C@](C)(O)CC(=O)O)[C@]3(C)[C@@H](O)CC=C(C)[C@@H]23)[C@H](O)[C@@H](O)[C@@H]1O`, the result in data set [1] was Active.
On to `CC1=CC[C@H](O)[C@@]2(C)[C@@H](OC(=O)C[C@](C)(O)CC(=O)O)C[C@@H](C(C)C)[C@@H](O[C@@H]3O[C@H](CO)[C@@H](O)[C@H](O)[C@H]3O)[C@H]12`, for which the outcome in data set [1] was Active.
In the case of `C=C1C(=O)O[C@@H]2[C@H]3C(C)=CC[C@H]3[C@](C)(O)C[C@H](O)[C@@H]12` [CUMAMBRIN B], the Activity result in data set [5] was “Toxic”.
As to `C=C1CC[C@@H]2[C@](C)(CO)[C@H](O)CC[C@@]2(C)[C@@H]1C/C=C1/C(=O)OC[C@H]1O`, the outcome in data set [6] was Active.
On to `C=C1CC[C@@H](O[C@@H]2O[C@H](CO)[C@@H](O)[C@H](O)[C@H]2O)[C@]2(C)CC[C@@H](C(C)C)[C@H](O)[C@@H]12`, for which, in data set [1], the outcome was Active.
On to `C=C1C(=O)O[C@@H]2C[C@@H](C)[C@@H]3C[C@@H](OC(C)=O)[C@H](OC(C)=O)[C@@]3(C)C[C@H]12`, for which, in data set [5], the Activity entry is on record as “Toxic”.
Consider `C=C(C(=O)O)[C@H]1C[C@]2(C)C(=O)CC[C@]23O[C@H]1C[C@@H]3C`, for which the result in data set [1] was Active.
Consider `CC1=CC[C@H](OC(=O)C[C@](C)(O)CC(=O)O)[C@@]2(C)[C@@H](O)C[C@@H](C(C)C)[C@@H](O[C@@H]3O[C@H](CO)[C@@H](O)[C@H](O)[C@H]3O)[C@H]12`, for which the result in data set [1] was Active.
`O=C(/C=C/c1ccc(O)cc1)NCCCCN(CCCNC(=O)/C=C/c1ccc(O)cc1)C(=O)/C=C/c1ccc(O)cc1`: the result in data set [1] was Active.
